Common to all, as to format: nucleic-acid assay
Assay [1] relates to Nucleic Acid. The assay is described as follows: Binding affinity to synthetic double stranded DNA D4 at 1.5 uM at pH 6.0 by thermal denaturation study. The procedure, abridged:
(§1)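 Parallel triplex melting: target duplex assembled from strands at 1.0 µM each, TFO third strand added at 1.5 µM. Buffer 20 mM sodium cacodylate, 100 mM NaCl, 10 mM MgCl₂, at the pH of the line. Samples heated to 80 °C for 5 min, cooled to 5 °C and held 30 min. Absorbance read at 260 nm while heating at 1.0 °C/min; Tm taken as the first-derivative maximum.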

In assay [2] the test system is Nucleic Acid. As to the kind of experiment: Binding affinity to synthetic double stranded DNA D3 at 1.5 uM at pH 6.0 by thermal denaturation study. In a few lines:
as §1

Assay [3] concerns Nucleic Acid. As to the kind of experiment: Binding affinity to synthetic double stranded DNA D2 at 1.5 uM at pH 6.0 by thermal denaturation study. In a few lines:
as §1

For assay [4], the system named is Nucleic Acid. As to the kind of experiment: Binding affinity to synthetic oligonucleotide ON18 at 1.0 uM at pH 6.0 by thermal denaturation study. In a few lines:
(§2)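 Duplex melting: complementary strands at 1.0 µM each in 20 mM sodium cacodylate, 100 mM NaCl, 10 mM MgCl₂, at the pH of the line. Annealed at 80 °C for 5 min, then cooled to 5 °C and held 30 min. UV absorbance read at 260 nm with heating at 1.0 °C/min; Tm is the maximum of the first-derivative curve.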

The test system of assay [5] is Nucleic Acid. As to the kind of experiment: Binding affinity to synthetic double stranded DNA D1 at 1.5 uM at pH 7.2 by thermal denaturation study. The procedure, abridged: as §1
The test system of assay [6] is Nucleic Acid. The assay is described as follows: Binding affinity to synthetic double stranded DNA D1 at 1.5 uM at pH 6.0 by thermal denaturation study. In a few lines: as §1
The subject of assay [7] is Nucleic Acid. As to the kind of experiment: Binding affinity to synthetic oligonucleotide ON19 at 1.0 uM at pH 6.0 by thermal denaturation study. In a few lines:
as §2

For assay [8], the system named is Nucleic Acid. The assay is described as follows: Binding affinity to synthetic oligonucleotide ON19 at 1.0 uM at pH 7.2 by thermal denaturation study. In a few lines:
as §2

Assay [9] concerns Nucleic Acid. The assay is described as follows: Binding affinity to synthetic oligonucleotide ON20 at 1.0 uM at pH 7.0 by thermal denaturation study. The procedure, abridged:
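DNA/RNA antiparallel duplex: each strand at 1.0 µM in 10 mM sodium phosphate, 140 mM NaCl, 1 mM EDTA, pH 7.0. Heated to 80 °C for 5 min, cooled to 5 °C and held 30 min. Absorbance followed at 260 nm during a 1.0 °C/min temperature ramp; Tm is the first-derivative maximum.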

As for `Cc1cn([C@H]2C[C@H](OP(=O)(O)OC[C@H]3O[C@@H](n4cc(C)c(=O)[nH]c4=O)C[C@@H]3O[PH](O)(O)OC[C@H]3O[C@@H](n4cc(C)c(=O)[nH]c4=O)C[C@@H]3OP(=O)(O)OC[C@H]3O[C@@H](n4cc(C)c(=O)[nH]c4=O)C[C@@H]3OP(=O)(O)OC[C@H]3O[C@@H](n4cc(C)c(=O)[nH]c4=O)C[C@@H]3O)[C@@H](COC[C@H](CCOc3ccc(-c4nc5c6ccccc6c6ccccc6c5[nH]4)cc3)OP(=O)(O)O[C@H]3C[C@H](n4cc(C)c(=O)[nH]c4=O)O[C@@H]3COP(=O)(O)O[C@H]3C[C@H](n4ccc(N)nc4=O)O[C@@H]3COP(=O)(O)O[C@H]3C[C@H](n4cc(C)c(=O)[nH]c4=O)O[C@@H]3COP(=O)(O)O[C@H]3C[C@H](n4cc(C)c(=O)[nH]c4=O)O[C@@H]3COP(=O)(O)O[C@H]3C[C@H](n4cc(C)c(=O)[nH]c4=O)O[C@@H]3COP(=O)(O)O[C@H]3C[C@H](n4ccc(N)nc4=O)O[C@@H]3COP(=O)(O)O[C@H]3C[C@H](n4ccc(N)nc4=O)O[C@@H]3COP(=O)(O)O[C@H]3C[C@H](n4ccc(N)nc4=O)O[C@@H]3COP(=O)(O)O[C@H]3C[C@H](n4ccc(N)nc4=O)O[C@@H]3CO)O2)c(=O)[nH]c1=O`, the Tm worked out at 35.5 °C in the assay with Nucleic Acid [1]; 33 °C in the assay on Nucleic Acid [2]; 30.5 °C with Nucleic Acid [3]; 31.5 °C with Nucleic Acid [4]; 33.5 °C with Nucleic Acid [5]; 48.5 °C in the assay on Nucleic Acid [6]. Moreover, the Tm in the assay on Nucleic Acid [7] worked out at 51 °C; in the assay with Nucleic Acid [8] it was 51 °C; with Nucleic Acid [9], 53 °C.
With `Cc1cn([C@H]2C[C@H](OP(=O)(O)OC[C@H]3O[C@@H](n4ccc(N)nc4=O)C[C@@H]3OP(=O)(O)OC[C@H]3O[C@@H](n4cc(C)c(=O)[nH]c4=O)C[C@@H]3OP(=O)(O)O[C@@H](CCOc3ccc(-c4nc5c6ccccc6c6ccccc6c5[nH]4)c4ccccc34)COC[C@H]3O[C@@H](n4cc(C)c(=O)[nH]c4=O)C[C@@H]3OP(=O)(O)OC[C@H]3O[C@@H](n4cc(C)c(=O)[nH]c4=O)C[C@@H]3O[PH](O)(O)OC[C@H]3O[C@@H](n4cc(C)c(=O)[nH]c4=O)C[C@@H]3OP(=O)(O)OC[C@H]3O[C@@H](n4cc(C)c(=O)[nH]c4=O)C[C@@H]3OP(=O)(O)OC[C@H]3O[C@@H](n4cc(C)c(=O)[nH]c4=O)C[C@@H]3O)[C@@H](COC[C@H](CCOc3ccc(-c4nc5c6ccccc6c6ccccc6c5[nH]4)c4ccccc34)OP(=O)(O)O[C@H]3C[C@H](n4cc(C)c(=O)[nH]c4=O)O[C@@H]3COP(=O)(O)O[C@H]3C[C@H](n4cc(C)c(=O)[nH]c4=O)O[C@@H]3COP(=O)(O)O[C@H]3C[C@H](n4ccc(N)nc4=O)O[C@@H]3COP(=O)(O)O[C@H]3C[C@H](n4ccc(N)nc4=O)O[C@@H]3COP(=O)(O)O[C@H]3C[C@H](n4ccc(N)nc4=O)O[C@@H]3COP(=O)(O)O[C@H]3C[C@H](n4ccc(N)nc4=O)O[C@@H]3CO)O2)c(=O)[nH]c1=O`, the Tm with Nucleic Acid [1] is 17.5 °C; in the assay with Nucleic Acid [2], 33.5 °C; in the assay on Nucleic Acid [3] it was 24 °C; with Nucleic Acid [4], 20.5 °C; in the assay on Nucleic Acid [5], 15 °C; in the assay with Nucleic Acid [6] it was 46.5 °C. In addition, the values for the Tm in the assay on Nucleic Acid [7], with Nucleic Acid [8] and in the assay on Nucleic Acid [9] were 38.5 °C, 38.5 °C and 42.5 °C, respectively.
Regarding `Cc1cn([C@H]2C[C@H](OP(=O)(O)OC[C@H]3O[C@@H](n4cc(C)c(=O)[nH]c4=O)C[C@@H]3OP(=O)(O)OC[C@H]3O[C@@H](n4cc(C)c(=O)[nH]c4=O)C[C@@H]3O[PH](O)(O)OC[C@H]3O[C@@H](n4cc(C)c(=O)[nH]c4=O)C[C@@H]3OP(=O)(O)OC[C@H]3O[C@@H](n4cc(C)c(=O)[nH]c4=O)C[C@@H]3OP(=O)(O)OC[C@H]3O[C@@H](n4cc(C)c(=O)[nH]c4=O)C[C@@H]3O)[C@@H](COC[C@@H](CCOc3ccc(-c4nc5c6ccccc6c6ccccc6c5[nH]4)c4ccccc34)OP(=O)(O)O[C@H]3C[C@H](n4ccc(N)nc4=O)O[C@@H]3COP(=O)(O)O[C@H]3C[C@H](n4cc(C)c(=O)[nH]c4=O)O[C@@H]3COP(=O)(O)O[C@H]3C[C@H](n4cc(C)c(=O)[nH]c4=O)O[C@@H]3COP(=O)(O)O[C@H]3C[C@H](n4cc(C)c(=O)[nH]c4=O)O[C@@H]3COP(=O)(O)O[C@H]3C[C@H](n4ccc(N)nc4=O)O[C@@H]3COP(=O)(O)O[C@H]3C[C@H](n4ccc(N)nc4=O)O[C@@H]3COP(=O)(O)O[C@H]3C[C@H](n4ccc(N)nc4=O)O[C@@H]3COP(=O)(O)O[C@H]3C[C@H](n4ccc(N)nc4=O)O[C@@H]3CO)O2)c(=O)[nH]c1=O`, the melting temperature (Tm) in the assay on Nucleic Acid [4] stood at 23 °C; with Nucleic Acid [5], 18.5 °C; with Nucleic Acid [6], 35.5 °C; with Nucleic Acid [7] it was 46 °C; with Nucleic Acid [8] it was 46 °C; with Nucleic Acid [9] it was 49 °C.
As to `Cc1cn([C@H]2C[C@H](OP(=O)(O)OC[C@H]3O[C@@H](n4ccc(N)nc4=O)C[C@@H]3OP(=O)(O)OC[C@H]3O[C@@H](n4cc(C)c(=O)[nH]c4=O)C[C@@H]3OP(=O)(O)O[C@@H](CCOc3ccc(-c4nc5c6ccccc6c6ccccc6c5[nH]4)cc3)COC[C@H]3O[C@@H](n4cc(C)c(=O)[nH]c4=O)C[C@@H]3OP(=O)(O)OC[C@H]3O[C@@H](n4cc(C)c(=O)[nH]c4=O)C[C@@H]3O[PH](O)(O)OC[C@H]3O[C@@H](n4cc(C)c(=O)[nH]c4=O)C[C@@H]3OP(=O)(O)OC[C@H]3O[C@@H](n4cc(C)c(=O)[nH]c4=O)C[C@@H]3OP(=O)(O)OC[C@H]3O[C@@H](n4cc(C)c(=O)[nH]c4=O)C[C@@H]3O)[C@@H](COC[C@H](CCOc3ccc(-c4nc5c6ccccc6c6ccccc6c5[nH]4)cc3)OP(=O)(O)O[C@H]3C[C@H](n4cc(C)c(=O)[nH]c4=O)O[C@@H]3COP(=O)(O)O[C@H]3C[C@H](n4cc(C)c(=O)[nH]c4=O)O[C@@H]3COP(=O)(O)O[C@H]3C[C@H](n4ccc(N)nc4=O)O[C@@H]3COP(=O)(O)O[C@H]3C[C@H](n4ccc(N)nc4=O)O[C@@H]3COP(=O)(O)O[C@H]3C[C@H](n4ccc(N)nc4=O)O[C@@H]3COP(=O)(O)O[C@H]3C[C@H](n4ccc(N)nc4=O)O[C@@H]3CO)O2)c(=O)[nH]c1=O`, the Tm in the assay with Nucleic Acid [1] is 42 °C; with Nucleic Acid [2], 37 °C; in the assay on Nucleic Acid [3] it was 35.5 °C; in the assay with Nucleic Acid [4] it was 37.5 °C; in the assay with Nucleic Acid [5] it was 37 °C; in the assay on Nucleic Acid [6], 51.5 °C. Further, the figures for the Tm with Nucleic Acid [7], in the assay with Nucleic Acid [8] and with Nucleic Acid [9] were 49 °C, 50.5 °C and 49.5 °C, respectively.
On to `Cc1cn([C@H]2C[C@H](OP(=O)(O)OC[C@H]3O[C@@H](n4cc(C)c(=O)[nH]c4=O)C[C@@H]3OP(=O)(O)OC[C@H]3O[C@@H](n4cc(C)c(=O)[nH]c4=O)C[C@@H]3OP(=O)(O)OC[C@H]3O[C@@H](n4ccc(N)nc4=O)C[C@@H]3OP(=O)(O)OC[C@H]3O[C@@H](n4cc(C)c(=O)[nH]c4=O)C[C@@H]3OP(=O)(O)OC[C@H]3O[C@@H](n4cc(C)c(=O)[nH]c4=O)C[C@@H]3OP(=O)(O)OC[C@H]3O[C@@H](n4cc(C)c(=O)[nH]c4=O)C[C@@H]3O[PH](O)(O)OC[C@H]3O[C@@H](n4cc(C)c(=O)[nH]c4=O)C[C@@H]3OP(=O)(O)OC[C@H]3O[C@@H](n4cc(C)c(=O)[nH]c4=O)C[C@@H]3OP(=O)(O)OC[C@H]3O[C@@H](n4cc(C)c(=O)[nH]c4=O)C[C@@H]3O)[C@@H](COP(=O)(O)O[C@H]3C[C@H](n4ccc(N)nc4=O)O[C@@H]3COP(=O)(O)O[C@H]3C[C@H](n4ccc(N)nc4=O)O[C@@H]3COP(=O)(O)O[C@H]3C[C@H](n4ccc(N)nc4=O)O[C@@H]3COP(=O)(O)O[C@H]3C[C@H](n4ccc(N)nc4=O)O[C@@H]3COP(=O)(O)O[C@H](CO)CCOc3ccc(-c4nc5c6ccccc6c6ccccc6c5[nH]4)cc3)O2)c(=O)[nH]c1=O`, for which the Tm was 34 °C with Nucleic Acid [4]; 20.5 °C with Nucleic Acid [5]; 46 °C in the assay with Nucleic Acid [6]; 56.5 °C in the assay with Nucleic Acid [7]; 56.5 °C in the assay on Nucleic Acid [8]; 59 °C in the assay on Nucleic Acid [9].
As for `Cc1cn([C@H]2C[C@H](OP(=O)(O)OC[C@H]3O[C@@H](n4cc(C)c(=O)[nH]c4=O)C[C@@H]3OP(=O)(O)OC[C@H]3O[C@@H](n4cc(C)c(=O)[nH]c4=O)C[C@@H]3OP(=O)(O)OC[C@H]3O[C@@H](n4ccc(N)nc4=O)C[C@@H]3OP(=O)(O)OC[C@H]3O[C@@H](n4cc(C)c(=O)[nH]c4=O)C[C@@H]3OP(=O)(O)OC[C@H]3O[C@@H](n4cc(C)c(=O)[nH]c4=O)C[C@@H]3OP(=O)(O)OC[C@H]3O[C@@H](n4cc(C)c(=O)[nH]c4=O)C[C@@H]3O[PH](O)(O)OC[C@H]3O[C@@H](n4cc(C)c(=O)[nH]c4=O)C[C@@H]3OP(=O)(O)OC[C@H]3O[C@@H](n4cc(C)c(=O)[nH]c4=O)C[C@@H]3OP(=O)(O)OC[C@H]3O[C@@H](n4cc(C)c(=O)[nH]c4=O)C[C@@H]3OP(=O)(O)O[C@H](CO)CCOc3ccc(-c4nc5c6ccccc6c6ccccc6c5[nH]4)cc3)[C@@H](COP(=O)(O)O[C@H]3C[C@H](n4ccc(N)nc4=O)O[C@@H]3COP(=O)(O)O[C@H]3C[C@H](n4ccc(N)nc4=O)O[C@@H]3COP(=O)(O)O[C@H]3C[C@H](n4ccc(N)nc4=O)O[C@@H]3COP(=O)(O)O[C@H]3C[C@H](n4ccc(N)nc4=O)O[C@@H]3CO)O2)c(=O)[nH]c1=O`, the Tm in the assay with Nucleic Acid [4] was determined as 31.5 °C; in the assay on Nucleic Acid [5] it was 20 °C; with Nucleic Acid [6], 43.5 °C; with Nucleic Acid [7], 54 °C; in the assay on Nucleic Acid [8] it was 54 °C; with Nucleic Acid [9] it was 55.5 °C.

Broadly, the Tm is the temperature at which the thermal transition is half complete.

Values taken from ChEMBL document CHEMBL1151702, “Using an aryl phenanthroimidazole moiety as a conjugated flexible intercalator to improve the hybridization efficiency of a triplex-forming oligonucleotide” (Bioorg Med Chem, 2008).
